Source: ChEMBL document CHEMBL1811814, “Synthesis and evaluation of indole, pyrazole, chromone and pyrimidine based conjugates for tumor growth inhibitory activities--development of highly efficacious cytotoxic agents” (Eur J Med Chem, 2010)

Key:
Assay type in all cases: functional
[1] = system: NCI-H460; assay: Growth inhibition of human NCI-H460 cells
[2] = Growth inhibition of human […] cells assessed tumor cell growth at 10^-5 M; parameters: scale not given: the % may be the effect or the level left
In short: (§1)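 NCI 60-human-tumor-cell-line panel screen. Each compound was tested at a single concentration of 10^-5 M, and percent growth of tumor cells was recorded for each cell line. Growth inhibition was expressed from these percent-growth values.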

[3] = system: Malme-3M; assay: Growth inhibition of human MALME-3M cells
[4] = system: IGROV-1; assay: Growth inhibition of human IGROV1 cells assessed tumor cell growth at 10^-5 M; parameters: scale not given: the % may be the effect or the level left; in short: as §1
[5] = system: MCF7; assay: Growth inhibition of human MCF7 cells assessed tumor cell growth at 10^-5 M; parameters: scale not given: the % may be the effect or the level left; in short: as §1
[6] = system: HL-60(TB); assay: Growth inhibition of human HL-60(TB) cells
[7] = system: A549; assay: Growth inhibition of human A549 cells assessed tumor cell growth at 10^-5 M; parameters: scale not given: the % may be the effect or the level left; in short: as §1
[8] = system: MOLT-4; assay: Growth inhibition of human MOLT4 cells assessed tumor cell growth at 10^-5 M; parameters: scale not given: the % may be the effect or the level left; in short: as §1
[9] = Growth inhibition of human Hs 578T cells
[10] = system: MDA-MB-468; assay: Growth inhibition of human MDA-MB-468 cells
[11] = system: HCC 2998; assay: Growth inhibition of human HCC2998 cells
[12] = system: SNB-75; assay: Growth inhibition of human SNB75 cells
[13] = system: RXF 393; assay: Growth inhibition of human RXF393 cells assessed tumor cell growth at 10^-5 M; parameters: scale not given: the % may be the effect or the level left; in short: as §1
[14] = system: A498; assay: Growth inhibition of human A498 cells assessed tumor cell growth at 10^-5 M; parameters: scale not given: the % may be the effect or the level left; in short: as §1
[15] = system: HT-29; assay: Growth inhibition of human HT-29 cells
[16] = system: ACHN; assay: Growth inhibition of human ACHN cells assessed tumor cell growth at 10^-5 M; parameters: scale not given: the % may be the effect or the level left; in short: as §1
[17] = system: NCI-H226; assay: Growth inhibition of human NCI-H226 cells
[18] = system: MDA-MB-468; assay: Growth inhibition of human MDA-MB-468 cells assessed tumor cell growth at 10^-5 M; parameters: scale not given: the % may be the effect or the level left; in short: as §1
[19] = system: COLO 205; assay: Growth inhibition of human COLO205 cells assessed tumor cell growth at 10^-5 M; parameters: scale not given: the % may be the effect or the level left; in short: as §1
[20] = system: SNB-75; assay: Growth inhibition of human SNB75 cells assessed tumor cell growth at 10^-5 M; parameters: scale not given: the % may be the effect or the level left
In short: (§2)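 Single-dose screen at 10^-5 M across the 60 human tumor cell line panel, run to NCI standards. The value is the percent growth of each cell line in the presence of compound. Compounds active at this dose moved on to five-concentration testing (10^-4 to 10^-8 M).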

[21] = system: TK-10; assay: Growth inhibition of human TK10 cells assessed tumor cell growth at 10^-5 M; parameters: scale not given: the % may be the effect or the level left; in short: as §2
[22] = system: SK-OV-3; assay: Growth inhibition of human SKOV3 cells assessed tumor cell growth at 10^-5 M; parameters: scale not given: the % may be the effect or the level left; in short: as §1
[23] = system: MDA-MB-231; assay: Growth inhibition of human MDA-MB-231 cells assessed tumor cell growth at 10^-5 M; parameters: scale not given: the % may be the effect or the level left; in short: as §1
[24] = system: HOP-62; assay: Growth inhibition of human HOP62 cells
[25] = system: KM12; assay: Growth inhibition of human KM12 cells
[26] = system: Malme-3M; assay: Growth inhibition of human MALME-3M cells assessed tumor cell growth at 10^-5 M; parameters: scale not given: the % may be the effect or the level left; in short: as §1
[27] = system: EKVX; assay: Growth inhibition of human EKVX cells assessed tumor cell growth at 10^-5 M; parameters: scale not given: the % may be the effect or the level left; in short: as §1
[28] = system: KM12; assay: Growth inhibition of human KM12 cells assessed tumor cell growth at 10^-5 M; parameters: scale not given: the % may be the effect or the level left; in short: as §1
[29] = system: SN12C; assay: Growth inhibition of human SN12C cells
[30] = system: UACC-62; assay: Growth inhibition of human UACC62 cells
[31] = system: SF-268; assay: Growth inhibition of human SF268 cells assessed tumor cell growth at 10^-5 M; parameters: scale not given: the % may be the effect or the level left; in short: as §1
[32] = system: DU-145; assay: Growth inhibition of human DU145 cells
[33] = system: NCI-H23; assay: Growth inhibition of human NCI-H23 cells
[34] = system: IGROV-1; assay: Growth inhibition of human IGROV1 cells
In short: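 Follow-up panel testing at five concentrations (10^-4, 10^-5, 10^-6, 10^-7 and 10^-8 M) across the 60 human tumor cell lines. GI50 was obtained for each line from the concentration-response data, with the panel average GI50 also reported.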

[35] = system: SK-MEL-5; assay: Growth inhibition of human SK-MEL-5 cells assessed tumor cell growth at 10^-5 M; parameters: scale not given: the % may be the effect or the level left; in short: as §1
[36] = system: UACC-62; assay: Growth inhibition of human UACC62 cells assessed tumor cell growth at 10^-5 M; parameters: scale not given: the % may be the effect or the level left; in short: as §2
[37] = system: SNB-19; assay: Growth inhibition of human SNB19 cells assessed tumor cell growth at 10^-5 M; parameters: scale not given: the % may be the effect or the level left; in short: as §2
[38] = system: K562; assay: Growth inhibition of human K562 cells assessed tumor cell growth at 10^-5 M; parameters: scale not given: the % may be the effect or the level left; in short: as §1
[39] = system: CCRF-CEM; assay: Growth inhibition of human CCRF-CEM cells
[40] = system: NCI-H522; assay: Growth inhibition of human NCI-H522 cells
[41] = system: SNB-19; assay: Growth inhibition of human SNB19 cells
[42] = system: SF-295; assay: Growth inhibition of human SF295 cells
[43] = system: CCRF-CEM; assay: Growth inhibition of human CCRF-CEM cells assessed tumor cell growth at 10^-5 M; parameters: scale not given: the % may be the effect or the level left; in short: as §1
[44] = system: T47D; assay: Growth inhibition of human T47D cells
[45] = system: U-251; assay: Growth inhibition of human U251 cells
[46] = system: HT-29; assay: Growth inhibition of human HT-29 cells assessed tumor cell growth at 10^-5 M; parameters: scale not given: the % may be the effect or the level left; in short: as §1
[47] = system: SW-620; assay: Growth inhibition of human SW620 cells
[48] = system: M14; assay: Growth inhibition of human M14 cells assessed tumor cell growth at 10^-5 M; parameters: scale not given: the % may be the effect or the level left; in short: as §1
[49] = system: OVCAR-5; assay: Growth inhibition of human OVCAR5 cells assessed tumor cell growth at 10^-5 M; parameters: scale not given: the % may be the effect or the level left; in short: as §1
[50] = system: NCI-H522; assay: Growth inhibition of human NCI-H522 cells assessed tumor cell growth at 10^-5 M; parameters: scale not given: the % may be the effect or the level left; in short: as §1
[51] = system: T47D; assay: Growth inhibition of human T47D cells assessed tumor cell growth at 10^-5 M; parameters: scale not given: the % may be the effect or the level left; in short: as §2
[52] = read-out: LC50 (the source's name)

Q: With CC1=NN(c2cccc(Cl)c2)C(=O)/C1=C\C=C\c1ccccc1 as the compound, how does the GI50 [1] read?
A: 1.6 µM

Q: And the CC50 [1, 52]?
A: 6.4 µM

Q: And the Activity [2]?
A: 15.38%

Q: What about the GI50 [3] of the same compound?
A: 2.7 µM

Q: And the CC50 [3, 52]?
A: > 100 µM

Q: And the Activity [4]?
A: 45.54%

Q: And the Activity [5]?
A: 5.42%

Q: And the GI50 [6]?
A: 3.1 µM

Q: What about the CC50 [6, 52] of the same compound?
A: > 100 µM

Q: What about the Activity [7] of the same compound?
A: 94.48%

Q: What about the Activity [8] of the same compound?
A: 28.39%

Q: What about the GI50 [9] of the same compound?
A: 1.6 µM

Q: And the CC50 [9, 52]?
A: > 100 µM

Q: And the GI50 [10]?
A: 1.6 µM

Q: What about the CC50 [10, 52] of the same compound?
A: 39.8 µM

Q: And the GI50 [11]?
A: 1.9 µM

Q: What about the CC50 [11, 52] of the same compound?
A: 6.3 µM

Q: What about the GI50 [12] of the same compound?
A: 7 µM

Q: And the CC50 [12, 52]?
A: > 100 µM

Q: And the Activity [13]?
A: -87.73%

Q: And the Activity [14]?
A: 109.76%

Q: What about the GI50 [15] of the same compound?
A: 2.9 µM

Q: And the CC50 [15, 52]?
A: > 100 µM

Q: What about the Activity [16] of the same compound?
A: -51.29%

Q: And the GI50 [17]?
A: 2.6 µM

Q: What about the CC50 [17, 52] of the same compound?
A: 64.5 µM

Q: What about the Activity [18] of the same compound?
A: 9.96%

Q: What about the Activity [19] of the same compound?
A: 11.57%

Q: And the Activity [20]?
A: 62.01%

Q: What about the Activity [21] of the same compound?
A: 44.8%

Q: What about the Activity [22] of the same compound?
A: 48.42%

Q: And the Activity [23]?
A: 13.67%

Q: What about the GI50 [24] of the same compound?
A: 3.1 µM

Q: What about the CC50 [24, 52] of the same compound?
A: 57.5 µM

Q: And the GI50 [25]?
A: 1.6 µM

Q: What about the CC50 [25, 52] of the same compound?
A: 5.8 µM

Q: What about the Activity [26] of the same compound?
A: 115.91%

Q: What about the Activity [27] of the same compound?
A: 87.07%

Q: What about the Activity [28] of the same compound?
A: 16.12%

Q: And the GI50 [29]?
A: 2.4 µM

Q: And the CC50 [29, 52]?
A: > 100 µM

Q: What about the GI50 [30] of the same compound?
A: 1.7 µM

Q: What about the CC50 [30, 52] of the same compound?
A: 8.5 µM

Q: What about the Activity [31] of the same compound?
A: 75.5%

Q: What about the GI50 [32] of the same compound?
A: 2.8 µM

Q: And the CC50 [32, 52]?
A: 53.7 µM

Q: And the GI50 [33]?
A: 2.3 µM

Q: And the LC50 (concentration killing 50% of cells) [33]?
A: > 100 µM

Q: And the GI50 [34]?
A: 1.6 µM

Q: What about the CC50 [34, 52] of the same compound?
A: 16.5 µM

Q: What about the Activity [35] of the same compound?
A: 5.05%

Q: What about the Activity [36] of the same compound?
A: 28.21%

Q: What about the Activity [37] of the same compound?
A: 37.51%

Q: What about the Activity [38] of the same compound?
A: 76.92%

Q: What about the GI50 [39] of the same compound?
A: 3.1 µM

Q: What about the CC50 [39, 52] of the same compound?
A: > 100 µM

Q: What about the GI50 [40] of the same compound?
A: 2.6 µM

Q: And the LC50 (concentration killing 50% of cells) [40]?
A: > 100 µM

Q: And the GI50 [41]?
A: 5.6 µM

Q: And the CC50 [41, 52]?
A: > 100 µM

Q: And the GI50 [42]?
A: 3.1 µM

Q: And the CC50 [42, 52]?
A: > 100 µM

Q: What about the Activity [43] of the same compound?
A: 2.35%

Q: What about the GI50 [44] of the same compound?
A: 2.2 µM

Q: What about the CC50 [44, 52] of the same compound?
A: > 100 µM

Q: What about the GI50 [45] of the same compound?
A: 1.7 µM

Q: What about the CC50 [45, 52] of the same compound?
A: 23.9 µM

Q: And the Activity [46]?
A: -29.51%

Q: What about the GI50 [47] of the same compound?
A: 1.7 µM

Q: And the CC50 [47, 52]?
A: 6.7 µM

Q: What about the Activity [48] of the same compound?
A: 14.42%

Q: What about the Activity [49] of the same compound?
A: 143.86%

Q: What about the Activity [50] of the same compound?
A: 34.37%

Q: What about the Activity [51] of the same compound?
A: 41.86%
